{"source": "ChEMBL document CHEMBL3797084", "about": "“Design and evaluation of novel oxadiazole derivatives as potential prostate cancer agents” (Bioorg Med Chem Lett, 2016)", "key": {"[1]": {"experiment": "Cytotoxicity against human PC3 cells assessed as growth inhibition after 24 hrs by sulforhodamine B assay", "format": "functional, cell-based", "settings": "PC-3, 24 h", "how_it_was_run": "(§1)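 LNCaP and PC-3 were kept as monolayers in RPMI with 10% heat-inactivated FBS and penicillin/streptomycin at 37 °C in 5% CO2. Cells were seeded, left overnight, then treated at various concentrations in triplicate wells for 24 h. They were fixed with 10% TCA for 1 h at 4 °C and stained 10 min with 0.4% SRB in 1% acetic acid. Bound dye was solubilized in Tris-HCl and read at 564 nm. IC50 came from a Boltzmann sigmoidal nonlinear fit, as the mean of at least three experiments.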"}, "[2]": {"test_system": "LNCaP", "experiment": "Cytotoxicity against human LNCAP cells assessed as growth inhibition after 24 hrs by sulforhodamine B assay", "format": "functional, cell-based", "how_it_was_run": "as §1"}, "[3]": {"experiment": "Cell cycle arrest in human PC3 cells assessed as accumulation at G2/M phase at 0.2 uM after 48 hrs by propidium iodide staining-based flow cytometry (reference value: 25.1%)", "format": "functional", "settings": "PC-3"}, "[4]": {"test_system": "PC-3", "experiment": "Induction of apoptosis in human PC3 cells assessed as early apoptotic cells at 0.2 uM after 48 hrs by propidium iodide staining-based flow cytometry (reference value: 4.4%)", "format": "functional"}, "[5]": {"test_system": "PC-3", "experiment": "Induction of apoptosis in human PC3 cells assessed as necrotic cells at 0.2 uM after 48 hrs by propidium iodide staining-based flow cytometry (reference value: 0.4%)", "format": "functional"}, "[6]": {"test_system": "PC-3", "experiment": "Induction of apoptosis in human PC3 cells assessed as viable cells at 0.2 uM after 48 hrs by propidium iodide staining-based flow cytometry (reference value: 91%)", "format": "functional", "settings": "PC-3, 48 h, read-out: Activity"}, "[7]": {"experiment": "Cell cycle arrest in human PC3 cells assessed as accumulation at G0/G1 phase at 0.2 uM after 48 hrs by propidium iodide staining-based flow cytometry (reference value: 58%)", "format": "functional", "settings": "PC-3"}, "[8]": {"test_system": "PC-3", "experiment": "Induction of apoptosis in human PC3 cells assessed as late apoptotic cells at 0.2 uM after 48 hrs by propidium iodide staining-based flow cytometry (reference value: 4.2%)", "format": "functional"}, "[9]": {"experiment": "Cell cycle arrest in human PC3 cells assessed as accumulation at S phase at 0.2 uM after 48 hrs by propidium iodide staining-based flow cytometry (reference value: 6.9%)", "format": "functional", "settings": "PC-3"}, "[10]": {"experiment": "Cell cycle arrest in human PC3 cells assessed as accumulation at sub G0/G1 phase at 0.2 uM after 48 hrs by propidium iodide staining-based flow cytometry (reference value: 1.6%)", "format": "functional", "settings": "PC-3"}}}
{"compound": "O=C(Nc1nnc(-c2ccccc2)o1)c1ccc2ccccc2c1", "values": [{"measurement": "IC50", "setting": "[1]", "result": 26, "unit": "µM"}, {"measurement": "IC50", "setting": "[2]", "result": 32.3, "unit": "µM"}]}
{"compound": "O=C(Nc1nnc(-c2ccc3ccccc3c2)o1)c1ccc(C(F)(F)F)cc1", "values": [{"measurement": "IC50", "setting": "[1]", "result": 11.1, "unit": "µM"}, {"measurement": "IC50", "setting": "[2]", "result": 6.55, "unit": "µM"}]}
{"compound": "O=C(Nc1nnc(-c2ccccc2)o1)c1ccccc1", "values": [{"measurement": "Activity", "setting": "[3]", "result": 21.2, "unit": "%"}, {"measurement": "IC50", "setting": "[1]", "result": 0.22, "unit": "µM"}, {"measurement": "Activity", "setting": "[4]", "result": 13.2, "unit": "%"}, {"measurement": "Activity", "setting": "[5]", "result": 21.3, "unit": "%"}, {"measurement": "viability at 0.2 µM", "setting": "[6]", "result": 49.7, "unit": "%"}, {"measurement": "IC50", "setting": "[2]", "result": 1.33, "unit": "µM"}, {"measurement": "Activity", "setting": "[7]", "result": 50.8, "unit": "%"}, {"measurement": "Activity", "setting": "[8]", "result": 15.8, "unit": "%"}, {"measurement": "Activity", "setting": "[9]", "result": 9, "unit": "%"}, {"measurement": "Activity", "setting": "[10]", "result": 12.1, "unit": "%"}]}
{"compound": "O=c1[nH]cc(F)c(=O)[nH]1", "note": "[FLUOROURACIL]", "values": [{"measurement": "IC50", "setting": "[1]", "result": 0.03, "unit": "µM"}, {"measurement": "IC50", "setting": "[2]", "result": 0.03, "unit": "µM"}]}
{"compound": "O=S(=O)(Nc1nnc(-c2ccc3ccccc3c2)o1)c1ccc2ccccc2c1", "values": [{"measurement": "IC50", "setting": "[1]", "result": 47.8, "unit": "µM"}, {"measurement": "IC50", "setting": "[2]", "result": 3.2, "unit": "µM"}]}
{"compound": "O=S(=O)(Nc1nnc(-c2ccc(C(F)(F)F)cc2)o1)c1ccccc1", "values": [{"measurement": "IC50", "setting": "[1]", "result": 8.34, "unit": "µM"}, {"measurement": "IC50", "setting": "[2]", "result": 2.5, "unit": "µM"}]}
{"compound": "O=S(=O)(Nc1nnc(-c2ccc(C(F)(F)F)cc2)o1)c1ccc2ccccc2c1", "values": [{"measurement": "IC50", "setting": "[1]", "result": 22.2, "unit": "µM"}, {"measurement": "IC50", "setting": "[2]", "result": 3.9, "unit": "µM"}]}
